Most compounds without a hit are left out; they make up all but 2.6% or so of the library.
T cell modulator – T cell immune modulators affecting CD8 T cell-vesicle binding; 2C CD8+ T cell-vesicle binding, flow cytometry; stronger effect = lower value; response (vesicle binding), % at 7 µM; 330,000 tested, 0.068% active; AID 2052;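 active = response, share of CD8 T cells binding vesicles, and their 90th percentile fluorescence all below set limits, cut at about 80% in these data, passing the limit was not always enough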;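 also: values below 100% mean blocked vesicle binding to the CD8+ T cells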
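Test system: purified 2C TCR transgenic mouse naive CD8+ T cells. Probe or stimulus: QL9-peptide-loaded Drosophila micro-vesicles bearing Ld, ICAM-1 and B7-1. Incubation: binding step 1.5 h, 37 °C, antibody labelling 20 min, ice. Measured by: flow cytometry of vesicle-bound cells.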
SKN-1 inh – inhibitors of C. elegans SKN-1; C. elegans VP596 Pgst-4::GFP/RFP ratio, acrylamide-induced, 24 h; inhibition, % at 21.8 µM; 360,000 tested, 0.49% active;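 active = interference check ratio from 0.5 to 1.5 plus GFP to RFP signal ratio inhibition reaching or exceeding a fixed threshold, cut at about 30% in these data, passing the limit was not always enough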
Rce1 inh – yeast Ras-converting enzyme inhibition. calls only. 290,000 tested, 0.27% active. yeast membranes, quenched prenylated peptide cleavage fluorescence. Q03530;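 active = fall in fluorescence gain of 50% or more versus controls, with final raw signal at or below 3038400; inconclusive = same 50% fall but final raw signal above 3038400; inactive = fall in fluorescence gain under 50%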;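 also: plate controls were neutral control wells for no effect and wells lacking membranes for full effect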
Target sequence (Q03530 whole entry, looked up): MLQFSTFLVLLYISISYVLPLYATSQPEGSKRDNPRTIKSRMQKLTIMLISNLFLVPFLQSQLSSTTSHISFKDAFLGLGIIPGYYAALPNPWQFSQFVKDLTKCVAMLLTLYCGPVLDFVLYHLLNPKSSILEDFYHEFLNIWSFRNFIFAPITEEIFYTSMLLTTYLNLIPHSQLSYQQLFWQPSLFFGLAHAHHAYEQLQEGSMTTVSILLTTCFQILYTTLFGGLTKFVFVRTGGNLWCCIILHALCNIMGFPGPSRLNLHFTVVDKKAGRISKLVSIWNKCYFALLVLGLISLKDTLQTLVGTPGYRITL
GRK2 aptamer HTS – inhibitors of human GRK2 displacing RNA aptamer | bead flow cytometry, FAM-aptamer displacement from GRK2 | inhibition of aptamer binding, % at 10 µM | P25098 | AID 488847 | 330,000 tested, 0.59% active;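 active = inhibition of aptamer binding above 40%, roughly 3 SD of noise, on plates passing a quality check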;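 also: median bead fluorescence of bound FAM aptamer so fluorescent compounds give negative values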
Rin1 Abl inh – human Rin1-Abl interaction inhibition | P00519+Q13671 | TR-FRET Rin1/Abl binding, biochemical | inhibition, % at 7.35 µM | 360,000 tested, 0.4% active | AID 588664; in the data active = inhibition above about 5%, passing the limit was not always enough
Myeloid diff MLP – myeloid differentiation induction | ER-HoxA9 myeloid progenitors, lysozyme-GFP differentiation, flow cytometry | calls only at 10 µM | 360,000 tested, 1% active;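 active = normalized GFP-positive differentiation at or above the plate's own cutoff, the solvent-only control mean plus 3 SD; inconclusive = no clear call, values can overlap the other calls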;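 also: cells exposed to compound for four days before flow analysis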
GRK2 CP1 – human GRK2 inhibition confirmation, cherry pick 1; aptamer displacement, % at 10 µM; 2,000 tested, 4% active; bead-bound GRK2, FAM-aptamer displacement, flow cytometry; AID 504451; shares compounds with GRK2 aptamer HTS;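 active = aptamer displacement above 40%, near three times the noise of non-fluorescent compounds, on plates passing quality checks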;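 also: negative values mostly reflect intrinsic compound fluorescence rather than true enhancement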
Aptamer quench SP – quenches fluorescent RNA aptamer, GRK2 hit artifact; fluorescence response (% of DMSO), % at 10 µM; Carboxyfluorescein RNA aptamer on beads, flow cytometry quenching; stronger effect = lower value; shares compounds with GRK2 aptamer HTS; AID 504580; 2,000 tested, under 10 active;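 active = compounds that quench the bead-bound fluorescent RNA probe, cutting fluorescence to under half of the solvent control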;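 also: counterscreen run without GRK2 so only probe quenching by compound is measured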
GRK2 CP2 – confirmation of human GRK2 inhibitors binding RNA aptamer site. shares compounds with GRK2 aptamer HTS. bead-bound GRK2, FAM-aptamer displacement, flow cytometry. inhibition of aptamer binding, % at 10 µM. 360 tested, under 10 active. AID 504782;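 active = inhibition of aptamer binding above 40%, about triple the noise seen with nonglowing compounds, on plates passing quality control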;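 also: negative values mostly come from compounds that fluoresce themselves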
FAM quench CP2 – counter-screen for GRK2 binding hits: quenchers of fluorescent RNA aptamer | AID 588494 | shares compounds with GRK2 aptamer HTS | 360 tested, under 10 active | fluorescence response vs DMSO, % at 10 µM | carboxyfluorescein RNA aptamer beads, flow cytometry quenching; stronger effect = lower value;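 active = response vs DMSO under 50%, meaning signal dropped by over half, treated as fluorescence quencher; inconclusive = no clear call, values can overlap the other calls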;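 also: labelled aptamer on streptavidin beads without GRK2 as a quench counter-screen; 100% = bead fluorescence of DMSO wells and lower means quenching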
* marks the source's active call; other numbers are inactive results; i = inactive; ? = inconclusive; . = no result given.

SMILES	T cell modulator	SKN-1 inh	Rce1 inh	GRK2 aptamer HTS	Rin1 Abl inh	Myeloid diff MLP	GRK2 CP1	Aptamer quench SP	others
CCOc1ccc(CNC(=O)c2cccc(NC(=O)C3=C(C)OCCS3)c2)cc1	542	13	i	0	0	i	0	99
CN1CCN(c2ccccc2NC(=O)c2ccc(-c3ccc(Cl)c(Cl)c3)o2)CC1	i	22	i	0	-2	i	.	.
COc1ccc(NC(=S)N(CCO)Cc2cc3c(C)cc(C)cc3[nH]c2=O)cc1	175	-13	i	2	-1	i	.	.
O=S(=O)(c1ccc(F)cc1)N1CCCNCC1	i	5	i	0	0	i	-13	104
COc1ccc(C2CC(c3cccs3)=NN2C(=O)CSc2nc(=O)n3cc(C)ccc3n2)cc1 (centres undefined)	320	8	i	0	-3	i	.	.
Cc1nn(C)c(NC(=O)c2ccccc2Cl)c1Br	63	-8	i	0	-2	i	.	.
CCOC(=O)C1=C(C(F)(F)F)Nc2ncnn2C1c1cccc(OC)c1OC (centres undefined)	154	5	i	81*	0	i	.	.	GRK2 CP2=-9;FAM quench CP2=101
O=C(COC(=O)/C=C/c1ccco1)Nc1cc(S(=O)(=O)N2CCOCC2)ccc1Cl	406	-2	.	59*	1	i	8	101
Cc1ccc(NC2=C(Cl)C(=O)OC2OC(C)C)cc1 (centres undefined)	544	12	i	47*	-3	i	0	97
O=C(c1ccc(Cl)c(S(=O)(=O)N2CCc3ccccc3C2)c1)N1CCN(c2ccccc2)CC1	109	13	i	0	-1	i	0	102
C[C@@H]1CN([C@H](C)CO)C(=O)CCCn2nncc2CO[C@H]1CN(C)S(=O)(=O)c1ccc(Oc2ccccc2)cc1	.	10	.	.	0	i	.	.
COc1ccc(NC(=O)CSc2nnc(-c3cccc(O)c3)o2)cc1	253	11	i	0	-1	i	.	.
CC1Sc2ccc(S(=O)(=O)CCC(=O)NCc3ccccc3)cc2NC1=O (centres undefined)	392	4	i	35	8	i	.	.	GRK2 CP2=-12;FAM quench CP2=101
CC(C)c1ccc(/C=C2\SC(=S)N(CC(=O)NCCCN3CCOCC3)C2=O)cc1	205	-2	i	0	-4	i	.	.
CC(=O)N1CCN(C2=NC(=O)/C(=C\c3cccs3)S2)CC1	489	2	i	0	0	i	.	.
C=CCn1c(SCC(=O)NC)nc2sc3c(c2c1=O)CCC3	259	6	i	1	-2	i	.	.	GRK2 CP2=17;FAM quench CP2=99
Cc1cc(C)nc(Oc2ccc([N+](=O)[O-])cc2)n1	173	12	i	4	5	i	.	.
O=C(Nc1cccc(Cl)c1)Nc1c[nH]c(=O)[nH]c1=O	439	12	i	0	3	i	.	.
Cc1ccc(S(=O)(=O)N2CCCCC2)cc1NC(=O)c1cncc(Br)c1	.	9	.	.	-5	i	.	.
COc1ccc(/C=C/C(=O)N2CCN(c3ccccn3)CC2)cc1OC	196	-4	i	53*	-5	.	0	100
Cc1cc(C(=O)OCC(=O)NCc2ccco2)c(C)o1	233	-2	i	1	1	i	.	.
COc1cc(/C=C(\NC(C)=O)C(=O)O)cc(OC)c1OC	314	5	i	7	-1	i	.	.
Cc1cc(NC(=O)CCS(=O)(=O)c2ccc3c(c2)NC(=O)C(C)S3)ccc1Br (centres undefined)	276	15	i	3	1	i	.	.	GRK2 CP2=19;FAM quench CP2=102
O=C(NC1CCCC1)C(c1ccncc1)N(C(=O)c1csnn1)c1ccccc1F (centres undefined)	478	-1	i	3	0	i	.	.
CC(=O)c1c(C)[nH]c(C(=O)OCC(=O)NCCC2=CCCCC2)c1C	340	-17	i	0	0	i	.	.
SMILES	T cell modulator	SKN-1 inh	Rce1 inh	GRK2 aptamer HTS	Rin1 Abl inh	Myeloid diff MLP	GRK2 CP1	Aptamer quench SP	others
O=C(Nc1cccc(-c2ccc(N3CCOCC3)nn2)c1)c1cccc(Cl)c1	.	6	.	.	4	i	.	.
C=C[C@H]1[C@H](OC2OC(CO)C(O)C(O)C2O)OC=C(C(=O)OC)[C@H]1C[C@H]1CC(=O)C[C@H](CC(=O)CCc2ccc(O)cc2)O1 (some centres undefined)	348	.	i	97*	.	.	3	97
CC[N+]1(C)CC2CCC(C)(C1)C2(C)C (centres undefined)	.	8	i	.	2	i	.	.
O=C(NCCc1ccc(F)cc1)C(=O)NCC1CCCN1S(=O)(=O)c1ccccc1 (centres undefined)	583	-3	i	0	4	?	.	.
CC(NC(=O)COC(=O)c1c[nH]c2ccccc12)c1ccccc1 (centres undefined)	485	-12	.	31	3	i	-1	100
Cc1csc(CNc2ncnc3ccc(-c4cccnc4)cc23)c1	119	0	.	3	-2	i	.	.
Cc1nc(SCC(=O)NCc2ccco2)[nH]c(=O)c1C	187	1	i	8	-2	i	.	.	GRK2 CP2=-26;FAM quench CP2=103
COC(=O)[C@H](CC(C)C)NC(=O)Cn1cnc2c(SC)nc(N)nc21	411	0	.	0	0	i	.	.
Cc1cc(S(=O)(=O)NC(C)C)ccc1OCC(=O)NCc1ccccc1	106	7	i	1	0	i	.	.
Cc1ccc(/C=N/NC(=O)c2cccc(S(=O)(=O)Nc3ccccc3Cl)c2)o1	201	4	i	0	-2	i	.	.
COc1ccc2c(Cl)c(C(=O)N/N=C/c3ccc4c(c3)OCO4)sc2c1	141	15	i	0	1	i	.	.
O=C(Nc1ccc2c(c1)OCO2)Nc1ccc(Cl)cc1Cl	298	-12	i	92*	0	i	-5	94
O=C(Nc1ccccc1C(=O)O)/C(=C/c1ccc([N+](=O)[O-])cc1)NC(=O)c1ccc(Br)o1	198	3	i	80*	-1	i	0	102
